Test results as given in ChEMBL document CHEMBL4689842, “EUbOPEN Chemogenomics Library wave 1” (2021).
Values joined by “and” are separate entries in the source; they are usually repeats but may differ in a detail not shown here. Equal values may be shown once.

Test system: Fibroblast
Assay: Multiplex assay against human fibroblast
Type: toxicity, cell-based
Method in brief: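 Per cents of healthy-nucleus cells form the tubulin, mitochondrial-mass and membrane-permeability phenotype values. Live cells were stained at seeding with Hoechst33342, BioTracker Green Microtubule Cytoskeleton Dye, MitoTracker Red and Annexin V Alexa Fluor 680. After compound addition they were imaged on a CQ1 microscope at 37°C and 5% CO2, and CellPathfinder machine-learning gating split them into Hoechst high-intensity objects or normal cells, normal cells into healthy, pyknosed or fragmented nuclei, and pyknosed cells into mitotic or apoptotic.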

[1] = 12 h, 1 µM, compound concentration 1 uM, replicate 1
[2] = 12 h, 1 µM, compound concentration 1 uM, replicate 2
[3] = 24 h, 1 µM, compound concentration 1 uM, replicate 1
[4] = 24 h, 1 µM, compound concentration 1 uM, replicate 2
[5] = 12 h, 10 µM, compound concentration 10 uM, replicate 1
[6] = 12 h, 10 µM, compound concentration 10 uM, replicate 2
[7] = 24 h, 10 µM, compound concentration 10 uM, replicate 1
[8] = 24 h, 10 µM, compound concentration 10 uM, replicate 2

CC(C)C(=O)Nc1n[nH]c2cc(-c3cccc(NS(=O)(=O)C4CC4)c3)ccc12
Population Apoptotic (%) [1]: 85% and 80%
Population Fragmented Nuclei (%) [1]: 36% and 25%
Population Healthy Nuclei (%) [1]: 36% and 58%
Population Hoechst High Intensity Objects (%) [1]: 13% and 11%
Population Membrane Permeable-Phenotype (%) [1]: 8% and 7%
Population Mitochondria Different-Phenotype (%) [1]: 0% and 6%
Population Mitotic Cells (%) [1]: 14% and 20%
Population Normal (%) [1]: 86% and 88%
Population Pyknosed Nuclei (%) [1]: 26%
Population Tubulin-Different-Phenotype (%) [1]: 6% and 2%
Total Cell Count [1]: 151 and 184
Population Apoptotic (%) [2]: 100% and 50%
Population Fragmented Nuclei (%) [2]: 56% and 43%
Population Healthy Nuclei (%) [2]: 38% and 40%
Population Hoechst High Intensity Objects (%) [2]: 34% and 18%
Population Normal (%) [2]: 65% and 81%
Population Pyknosed Nuclei (%) [2]: 6% and 15%
Population Tubulin-Different-Phenotype (%) [2]: 15% and 30%
Total Cell Count [2]: 76 and 79
Population Apoptotic (%) [3]: 65% and 60%
Population Fragmented Nuclei (%) [3]: 40% and 28%
Population Healthy Nuclei (%) [3]: 42% and 54%
Population Hoechst High Intensity Objects (%) [3]: 8% and 9%
Population Membrane Permeable-Phenotype (%) [3]: 17% and 7%
Population Mitochondria Different-Phenotype (%) [3]: 1% and 2%
Population Mitotic Cells (%) [3]: 34% and 39%
Population Normal (%) [3]: 91% and 90%
Population Pyknosed Nuclei (%) [3]: 17%
Population Tubulin-Different-Phenotype (%) [3]: 8% and 4%
Total Cell Count [3]: 144 and 207
Population Apoptotic (%) [4]: 42% and 33%
Population Fragmented Nuclei (%) [4]: 47% and 51%
Population Healthy Nuclei (%) [4]: 41% and 36%
Population Hoechst High Intensity Objects (%) [4]: 23% and 22%
Population Membrane Permeable-Phenotype (%) [4]: 15% and 11%
Population Mitochondria Different-Phenotype (%) [4]: 15% and 0%
Population Mitotic Cells (%) [4]: 57% and 66%
Population Normal (%) [4]: 76% and 77%
Population Pyknosed Nuclei (%) [4]: 11% and 12%
Population Tubulin-Different-Phenotype (%) [4]: 11% and 22%
Total Cell Count [4]: 82 and 63

Cn1cncc1[C@@](O)(COc1ccc(C#N)cc1-c1ccc(OC(F)(F)F)cc1)c1ccc(C#N)cc1 [A-108]
Population Apoptotic (%) [5]: 53% and 83%
Population Fragmented Nuclei (%) [5]: 39% and 19%
Population Healthy Nuclei (%) [5]: 44% and 66%
Population Hoechst High Intensity Objects (%) [5]: 15% and 12%
Population Membrane Permeable-Phenotype (%) [5]: 23% and 8%
Population Mitochondria Different-Phenotype (%) [5]: 20% and 7%
Population Mitotic Cells (%) [5]: 46% and 16%
Population Normal (%) [5]: 84% and 87%
Population Pyknosed Nuclei (%) [5]: 15% and 14%
Total Cell Count [5]: 192 and 337
Population Apoptotic (%) [6]: 42% and 57%
Population Fragmented Nuclei (%) [6]: 52% and 61%
Population Healthy Nuclei (%) [6]: 34% and 26%
Population Hoechst High Intensity Objects (%) [6]: 32%
Population Membrane Permeable-Phenotype (%) [6]: 0% and 5%
Population Mitotic Cells (%) [6]: 57% and 42%
Population Normal (%) [6]: 67%
Population Pyknosed Nuclei (%) [6]: 12% and 11%
Population Tubulin-Different-Phenotype (%) [6]: 26% and 52%
Total Cell Count [6]: 82 and 94
Population Apoptotic (%) [7]: 54% and 58%
Population Fragmented Nuclei (%) [7]: 40% and 16%
Population Healthy Nuclei (%) [7]: 47% and 69%
Population Hoechst High Intensity Objects (%) [7]: 11% and 16%
Population Membrane Permeable-Phenotype (%) [7]: 3% and 7%
Population Mitotic Cells (%) [7]: 45% and 41%
Population Normal (%) [7]: 88% and 83%
Population Pyknosed Nuclei (%) [7]: 14%
Total Cell Count [7]: 216 and 318
Population Apoptotic (%) [8]: 50% and 62%
Population Fragmented Nuclei (%) [8]: 50%
Population Healthy Nuclei (%) [8]: 43% and 37%
Population Hoechst High Intensity Objects (%) [8]: 29% and 21%
Population Membrane Permeable-Phenotype (%) [8]: 14% and 16%
Population Mitochondria Different-Phenotype (%) [8]: 66% and 28%
Population Mitotic Cells (%) [8]: 50% and 37%
Population Normal (%) [8]: 70% and 78%
Population Pyknosed Nuclei (%) [8]: 6% and 11%
Population Tubulin-Different-Phenotype (%) [8]: 37% and 52%
Total Cell Count [8]: 88 and 85
